One experiment has as its target Cannabinoid receptor 1 (Rattus norvegicus, UniProt P20272). Nature of the experiment: Displacement of [3H]CP-55940 from cannabinoid CB1 receptor in rat brain cortical membrane. The experiment is classed as cell membranes.
Experiment [1] has as its target Cannabinoid receptor 1 (Rattus norvegicus) (UniProt P20272). Nature of the experiment: Displacement of [3H]CP-55940 from cannabinoid CB1 receptor in rat brain cortical membrane at 10 uM. The experiment is classed as cell membranes. The procedure, abridged: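 Competition vs 0.5 nM [3H]CP55,940 on rat brain cortical membranes (cortex homogenized in 0.32 M sucrose, differentially centrifuged), 50 µg protein/well, in 50 mM Tris-HCl pH 7.4, 3 mM MgCl2, 0.1% BSA; 2.5% DMSO final; rt, 2 h, started by protein; nonspecific with 10 µM unlabeled CP55,940; GF/C filtration, scintillation counting; ≥3 experiments in triplicate.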

Experiment [2] has as its target T1, Cannabinoid receptor 2 (Homo sapiens, UniProt P34972). Kind of experiment: Displacement of [3H]CP-55940 from human recombinant cannabinoid CB2 receptor expressed in HEK293 cells. The experiment is classed as cell-based.
The target in experiment [3] is T1, Cannabinoid receptor 2. Nature of the experiment: Displacement of [3H]CP-55940 from human recombinant cannabinoid CB2 receptor expressed in HEK293 cells at 10 uM. It is filed as cell-based. The procedure, abridged: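 Competition vs 0.5 nM [3H]CP55,940 using commercial HEK293 EBNA membranes expressing human CB2, 50 µg protein/well, in 50 mM Tris-HCl pH 7.4, 3 mM MgCl2, 0.1% BSA; 2.5% DMSO final; rt, 2 h, started by protein; nonspecific with 10 µM unlabeled CP55,940; GF/C filtration, scintillation counting; ≥3 experiments in duplicate.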

The target of experiment [4] is Cannabinoid receptor 1 (Homo sapiens) (UniProt P21554). Kind of experiment: Inverse agonist activity at human recombinant cannabinoid CB1 receptor expressed in HEK293 cells assessed as decrease in GTPgammaS binding at 30 uM by liquid scintillation counting relative to CP-55940. It is filed as functional, cell-based. Also on record: scale not given: the % may be the effect or the level left.

Experiment [5] addresses Cannabinoid receptor 1 (Rattus norvegicus) (UniProt P20272). Nature of the experiment: Antagonist activity at cannabinoid CB1 receptor in rat brain cortical membrane assessed as effect on GTPgammaS binding at 30 uM by liquid scintillation counting relative to CP-55940. The arrangement: scale not given: the % may be the effect or the level left. The experiment is classed as functional, cell membranes.

Each structure is given as a SMILES string.

Chain of Cannabinoid receptor 1 (Homo sapiens) (P21554 whole entry): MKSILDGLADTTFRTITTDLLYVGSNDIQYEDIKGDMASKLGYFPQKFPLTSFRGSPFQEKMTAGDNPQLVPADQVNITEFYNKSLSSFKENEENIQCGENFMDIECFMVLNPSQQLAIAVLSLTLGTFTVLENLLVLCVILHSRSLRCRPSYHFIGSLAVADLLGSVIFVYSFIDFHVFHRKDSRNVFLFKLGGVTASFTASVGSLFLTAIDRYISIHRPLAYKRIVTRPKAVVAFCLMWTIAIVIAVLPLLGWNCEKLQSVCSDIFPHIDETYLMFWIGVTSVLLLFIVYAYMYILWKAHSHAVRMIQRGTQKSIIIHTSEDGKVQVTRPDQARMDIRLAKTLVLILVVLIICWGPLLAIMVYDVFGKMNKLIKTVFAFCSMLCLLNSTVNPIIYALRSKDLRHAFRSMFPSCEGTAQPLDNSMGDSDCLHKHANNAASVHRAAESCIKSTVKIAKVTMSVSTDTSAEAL
T1 sequence (P34972 whole entry): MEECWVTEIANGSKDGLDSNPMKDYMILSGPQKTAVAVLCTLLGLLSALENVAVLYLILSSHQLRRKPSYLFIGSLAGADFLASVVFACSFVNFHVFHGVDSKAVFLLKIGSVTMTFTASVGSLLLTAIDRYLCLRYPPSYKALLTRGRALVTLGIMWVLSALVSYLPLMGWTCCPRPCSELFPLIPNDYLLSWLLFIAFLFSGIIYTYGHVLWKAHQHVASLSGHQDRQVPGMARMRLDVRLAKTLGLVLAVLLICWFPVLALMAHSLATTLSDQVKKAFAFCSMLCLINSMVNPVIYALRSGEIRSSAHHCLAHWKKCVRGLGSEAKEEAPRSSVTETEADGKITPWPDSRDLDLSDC
Chain of Cannabinoid receptor 1 (Rattus norvegicus) (P20272 whole entry): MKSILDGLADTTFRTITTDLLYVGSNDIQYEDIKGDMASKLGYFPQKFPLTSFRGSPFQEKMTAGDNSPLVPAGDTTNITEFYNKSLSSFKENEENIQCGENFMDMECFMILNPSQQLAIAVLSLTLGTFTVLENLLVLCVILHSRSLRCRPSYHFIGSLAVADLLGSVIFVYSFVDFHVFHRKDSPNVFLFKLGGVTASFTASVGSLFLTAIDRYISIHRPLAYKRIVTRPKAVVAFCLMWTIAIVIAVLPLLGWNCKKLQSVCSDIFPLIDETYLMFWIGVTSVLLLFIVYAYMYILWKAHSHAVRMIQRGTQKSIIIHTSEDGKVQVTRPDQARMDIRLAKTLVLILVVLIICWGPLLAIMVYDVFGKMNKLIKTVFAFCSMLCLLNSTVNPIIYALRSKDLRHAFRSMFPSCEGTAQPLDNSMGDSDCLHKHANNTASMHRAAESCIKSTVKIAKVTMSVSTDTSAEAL
Chain of Cannabinoid receptor 1 (P20272 whole entry): as above

As to `Cc1cc2c(ccc3ccccc32)oc1=O`, the values for the Ki at Cannabinoid receptor 1 and on Cannabinoid receptor 2 [2] were above 10 µM and at least 10 µM, respectively. In addition, the Activity in experiment [1] came to 10%; at Cannabinoid receptor 2 [3], 2%.

For `Cc1cc2cc(Cl)cc(Br)c2oc1=O`, the Ki at Cannabinoid receptor 1 and on Cannabinoid receptor 2 [2] was at least 10 µM each time. Moreover, the Activity worked out at 8% in experiment [1] and 3% on Cannabinoid receptor 2 [3].

Consider `COc1cccc2oc(=O)c(Cc3ccccc3)cc12`, for which the Ki on Cannabinoid receptor 1 is 19.1 µM; on Cannabinoid receptor 2 [2], above 10 µM. For the same molecule, the Activity on Cannabinoid receptor 2 [3] was 28%.

For the molecule `COc1ccc2oc(=O)c(C)cc2c1`, the results for the Ki on Cannabinoid receptor 1 and at Cannabinoid receptor 2 [2] were above 10 µM and at least 10 µM, respectively. For the same molecule, the Activity in experiment [1] amounted to 15%; at Cannabinoid receptor 2 [3], 7%.

With `COc1ccc(Cc2cc3c(OC)cc(C)cc3oc2=O)c(OC)c1`, the figures for the Ki at Cannabinoid receptor 1 and at Cannabinoid receptor 2 [2] were 6.23 µM and 2.78 µM, respectively.

`O=c1oc2ccc([N+](=O)[O-])cc2cc1Cc1ccccc1`: the Ki on Cannabinoid receptor 1 and at Cannabinoid receptor 2 [2] was above 10 µM in each case. Besides, the Activity in experiment [1] was 32%; on Cannabinoid receptor 2 [3] it was 15%.

Turning to `COc1ccccc1Cc1cc2c(OC)ccc(C)c2oc1=O`, the figures for the Ki at Cannabinoid receptor 1 and on Cannabinoid receptor 2 [2] were 12.3 µM and 3.65 µM, respectively.

In the case of `COc1cccc2cc(C)c(=O)oc12`, the Ki at Cannabinoid receptor 1 is at least 10 µM; on Cannabinoid receptor 2 [2] it was above 10 µM. The Activity came to 6% in experiment [1] and 4% on Cannabinoid receptor 2 [3].

`O=C1C2=Cc3ccccc3OC2CC/C1=C\c1ccccc1O` (centres undefined): the Ki is 4.9 µM on Cannabinoid receptor 1 and above 10 µM at Cannabinoid receptor 2 [2]. For the same molecule, at Cannabinoid receptor 2 [3], the Activity was 37%.

As for `COc1cc(C)cc2oc(=O)c(Cc3ccccc3)cc12`, the Ki was 3.46 µM on Cannabinoid receptor 1 and at least 10 µM on Cannabinoid receptor 2 [2]. In addition, the Activity in experiment [4] was -8%; in experiment [5], 3%; at Cannabinoid receptor 2 [3] it was 45%.

As to `COc1ccc(Cc2cc3c(OC)cc(C)cc3oc2=O)cc1`, the Ki was 6.14 µM on Cannabinoid receptor 1 and 5.81 µM at Cannabinoid receptor 2 [2]. Also, the figures for the Activity in experiment [4] and in experiment [5] were -10% and 13%, respectively.

Regarding `COc1ccccc1Cc1cc2c(OC)cccc2oc1=O`, the Ki at Cannabinoid receptor 1 is 9.57 µM; at Cannabinoid receptor 2 [2], 3.49 µM.

Turning to `COc1ccccc1Cc1cc2c(C(C)C)ccc(C)c2oc1=O`, the Ki at Cannabinoid receptor 1 was determined as 6.18 µM; on Cannabinoid receptor 2 [2], 5.67 µM.

Consider `COc1cc(C)cc2oc(=O)c(Cc3ccccc3C)cc12`, for which the Ki on Cannabinoid receptor 1 was 1.17 µM; on Cannabinoid receptor 2 [2], 2.16 µM.

On to `COc1cccc2cc(Cc3ccccc3)c(=O)oc12`, for which the Ki on Cannabinoid receptor 1 and at Cannabinoid receptor 2 [2] was at least 10 µM each time. Further, the Activity in experiment [1] is 6%; at Cannabinoid receptor 2 [3], 25%.

For `O=c1oc2ccc3ccccc3c2cc1Cc1ccccc1`, the results for the Ki at Cannabinoid receptor 1 and on Cannabinoid receptor 2 [2] were 4.19 µM and at least 10 µM, respectively. Further, the Activity is -21% in experiment [4], 15% in experiment [5] and 59% on Cannabinoid receptor 2 [3].

Consider `COc1ccc2cc(C)c(=O)oc2c1`, for which the Ki on Cannabinoid receptor 1 and on Cannabinoid receptor 2 [2] was at least 10 µM throughout. In addition, the Activity in experiment [1] was 1%; on Cannabinoid receptor 2 [3], 2%.

Turning to `COc1ccc(Br)c2oc(=O)c(Cc3ccccc3)cc12`, the Ki on Cannabinoid receptor 1 and on Cannabinoid receptor 2 [2] was above 10 µM each time. In addition, the figures for the Activity (in experiment [1]; at Cannabinoid receptor 2 [3]) were 39% and 29%, respectively.

Take `COc1ccccc1Cc1cc2c(ccc3ccccc32)oc1=O`: the results for the Ki at Cannabinoid receptor 1 and at Cannabinoid receptor 2 [2] were above 10 µM and 2.06 µM, respectively. In addition, in experiment [1], the Activity is 41%.

Take `COc1ccc2oc(=O)c(Cc3ccccc3)cc2c1`: the figures for the Ki at Cannabinoid receptor 1 and on Cannabinoid receptor 2 [2] were at least 10 µM and above 10 µM, respectively. Also, the Activity in experiment [1] came to 8%; on Cannabinoid receptor 2 [3], 37%.

As to `COc1cccc(Cc2cc3c(OC)cc(C)cc3oc2=O)c1`, the Ki on Cannabinoid receptor 1 is 4.11 µM; at Cannabinoid receptor 2 [2], 3.37 µM.

As to `COc1cc(C)cc2oc(=O)c(Cc3ccc(C)cc3)cc12`, the Ki was 9.14 µM on Cannabinoid receptor 1 and 4.76 µM on Cannabinoid receptor 2 [2].

Turning to `COc1cc(C)cc2oc(=O)c(Cc3ccccc3O)cc12`, the Ki on Cannabinoid receptor 1 amounted to 1.1 µM; at Cannabinoid receptor 2 [2], 5.24 µM.

Turning to `COc1ccc2cc(Cc3ccccc3)c(=O)oc2c1`, the Ki at Cannabinoid receptor 1 and at Cannabinoid receptor 2 [2] was above 10 µM throughout. Moreover, the results for the Activity (in experiment [1]; at Cannabinoid receptor 2 [3]) were 31% and 33%, respectively.

Consider `COc1cc(Br)cc2cc(C)c(=O)oc12`, for which the Ki on Cannabinoid receptor 1 and at Cannabinoid receptor 2 [2] was above 10 µM in each case. In addition, the values for the Activity (in experiment [1]; at Cannabinoid receptor 2 [3]) were 17% and 9%, respectively.

Consider `Cc1c(C(=O)NN2CCOCC2)nn(-c2ccc(Cl)cc2Cl)c1-c1ccc(I)cc1`, for which the figures for the Activity in experiment [4] and in experiment [5] were -19% and 2%, respectively.

Turning to `Cc1cc2cc(I)ccc2oc1=O`, the Ki at Cannabinoid receptor 1 and on Cannabinoid receptor 2 [2] was above 10 µM each time. In addition, the Activity amounted to 12% in experiment [1] and 10% at Cannabinoid receptor 2 [3].

Turning to `O=c1oc2ccc(I)cc2cc1Cc1ccccc1`, the Ki is above 10 µM on Cannabinoid receptor 1 and at least 10 µM at Cannabinoid receptor 2 [2]. Besides, the Activity turned out to be 31% in experiment [1] and 44% at Cannabinoid receptor 2 [3].

Take `O=c1oc2ccccc2cc1Cc1ccccc1`: the Ki on Cannabinoid receptor 1 and on Cannabinoid receptor 2 [2] was above 10 µM throughout. Also, the values for the Activity (in experiment [1]; on Cannabinoid receptor 2 [3]) were 18% and 28%, respectively.

Turning to `CC1(C)Oc2c(cccc2-c2ccccc2)C=C1C=O`, the Ki on Cannabinoid receptor 1 is at least 10 µM; on Cannabinoid receptor 2 [2], above 10 µM. Besides, the Activity in experiment [1] was found to be 46%; on Cannabinoid receptor 2 [3], 3%.

Consider `COc1ccccc1Cc1cc2c(OC)cc(C)cc2oc1=O`, for which the Ki is 0.738 µM at Cannabinoid receptor 1 and 1.03 µM on Cannabinoid receptor 2 [2]. In addition, the results for the Activity in experiment [4] and in experiment [5] were -16% and -2%, respectively.

For the molecule `CCOC(=O)/C(=C/C=C/c1ccccc1)C(=O)Oc1c(C2SCCS2)ccc2c1C=CC(C)(C)O2`, the Ki is 1.37 µM at Cannabinoid receptor 1 and above 10 µM at Cannabinoid receptor 2 [2]. The Activity on Cannabinoid receptor 2 [3] came out at 22%.

With `Cc1ccc(C(C)C)c2cc(Cc3ccccc3)c(=O)oc12`, the Ki came to 2.76 µM on Cannabinoid receptor 1 and 4.27 µM on Cannabinoid receptor 2 [2]. For the same molecule, the values for the Activity in experiment [4] and in experiment [5] were -9% and 19%, respectively.

For `COc1cc(C)cc2oc(=O)c(Cc3ccccc3Cl)cc12`, the results for the Ki at Cannabinoid receptor 1 and on Cannabinoid receptor 2 [2] were 0.978 µM and 1.54 µM, respectively.

For the molecule `Cc1cc2c(C(C)C)ccc(C)c2oc1=O`, the Ki on Cannabinoid receptor 1 and at Cannabinoid receptor 2 [2] was above 10 µM in each case. Also, the values for the Activity (in experiment [1]; on Cannabinoid receptor 2 [3]) were 26% and 0%, respectively.

Regarding `COc1cc(C)cc2oc(=O)c(Cc3ccc(Cl)cc3)cc12`, the Ki on Cannabinoid receptor 1 was 2.08 µM; on Cannabinoid receptor 2 [2], 9.39 µM.

In the case of `COc1ccc(Br)c2c1C=C(C(C)=O)C(C)O2` (centres undefined), the Ki on Cannabinoid receptor 1 and on Cannabinoid receptor 2 [2] was above 10 µM throughout. The Activity stood at 34% in experiment [1] and 7% on Cannabinoid receptor 2 [3].

For the origin of these results see ChEMBL document CHEMBL1153953, “Synthesis and pharmacological evaluation of coumarin derivatives as cannabinoid receptor antagonists and inverse agonists” (Bioorg Med Chem, 2009).
